Compound activity: PubChem BioAssay, several laboratories
SF1 activator: activates the human nuclear receptor SF-1; Q13285; CHO-K1 Gal4-SF-1 LBD luciferase reporter; % increase over DMSO SF-1-specific signal; activation, % at 10 µM; hit rate 1.9% among 65,000;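 active = activation above the mean activation of all tested compounds plus 3 SD, cut at about 50% in these data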
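Assay system: CHO-K1 cells co-transfected with Gal4 DBD–human SF-1 LBD, 5xGal4 luciferase reporter; doses: 10 µM only; incubation: 20 h compound exposure at 37 °C after 1 h cell settling; signal: luciferase light emission; evaluation: percent activation versus DMSO; repeats: one test per compound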
RORa activator: RORA (human) activation. hit rate 1.5% among 65,000. activation, % at 10 µM. CHO-K1 Gal4-RORA LBD luciferase reporter, luminescence; percent increase over mock-subtracted basal signal. P35398;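 active = activation above the mean of all tested compounds plus 3 SD, cut at about 49% in these data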;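 also: 0% = DMSO-treated RORA cells and 100% = added signal equal to DMSO minus mock-transfected cells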
Target sequence (P35398 whole entry, looked up, the tested form may be a part): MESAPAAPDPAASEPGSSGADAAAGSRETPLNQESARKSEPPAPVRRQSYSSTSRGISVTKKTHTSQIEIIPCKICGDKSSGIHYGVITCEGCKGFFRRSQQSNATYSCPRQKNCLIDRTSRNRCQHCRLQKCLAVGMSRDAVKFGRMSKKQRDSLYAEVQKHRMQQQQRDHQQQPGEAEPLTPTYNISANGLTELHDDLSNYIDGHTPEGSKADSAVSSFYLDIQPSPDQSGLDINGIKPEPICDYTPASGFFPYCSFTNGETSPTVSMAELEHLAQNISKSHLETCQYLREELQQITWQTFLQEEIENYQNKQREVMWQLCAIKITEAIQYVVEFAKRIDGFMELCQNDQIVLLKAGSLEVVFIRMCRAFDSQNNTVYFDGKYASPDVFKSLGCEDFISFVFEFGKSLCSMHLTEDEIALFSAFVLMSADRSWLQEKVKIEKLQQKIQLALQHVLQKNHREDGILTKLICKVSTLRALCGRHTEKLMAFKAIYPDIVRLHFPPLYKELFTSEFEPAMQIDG
S1P1 ag-PAM: agonists and agonism potentiators of human S1P1 receptor. P21453. S1P1 CRE-bla cells, forskolin, beta-lactamase FRET, potentiator mode; S1P1 agonist co-added at EC20, 2 nM; 100% = saturating reference agonist, 0% = basal. activation, % at 9.5 µM. hit rate 0.57% among 56,000. AID 449;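 active = activation above a cutoff set at the mean activation of all tested compounds plus 3 SD, cut at about 54% in these data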;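 also: forskolin at 4 µM as EC80 and the EC20 agonist is SEW2871; 100% = SEW2871 at its EC100 plus forskolin at EC80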
M1 antag: blocks the rat M1 muscarinic receptor response to acetylcholine | P08482 | hit rate 3.4% among 64,000 | CHO-M1 cells, Fluo-4 calcium, ACh EC80 antagonist mode; active compounds read low | AID 628 | B-score at 10 µM;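 active = calcium fluorescence response, raw or row-and-column corrected B-score, differing from the plate sample mean either way at a set confidence level, mostly lower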
M1 ag: M1 muscarinic receptor agonism. hit rate 3% among 64,000. CHO-M1 cells, Fluo-4 calcium fluorescence, agonist mode; active compounds read high. AID 626. B-score at 10 µM;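 active = fluorescence rise, raw or as B-score row- and column-corrected plate score, outside the 99.7% band of its plate's samples, either direction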
S1P3 ag: S1P3 (human) receptor agonism. Q99500. S1P3 NFAT-BLA reporter cells, FRET ratio; relative to 1 µM S1P, basal subtracted. activation, % at 4.5 µM. hit rate 0.1% among 60,000. AID 373;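 active = activation above the screen-wide mean plus 3 SD, cut at about 4.5% in these data, passing the limit was not always enough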
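Assay system: stable CHO line with human S1P3, Gα16, NFAT-BLA reporter; Detection: FRET β-lactamase substrate fluorescence, excitation 405 nm, 460/535 nm emission ratio, background-subtracted; Read-out: percent activation versus median 1 µM S1P response, basal-subtracted, per plate; Incubation: cells plated overnight, compound 4 h 37 °C, substrate 2 h RT.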
Numbers without * were called inactive; . = no result shown. Compounds with a hit are over-represented: about 8.8% of the library has one in this group of screens.

SMILES | SF1 activator | RORa activator | S1P1 ag-PAM | M1 antag | M1 ag | S1P3 ag
CCNC(=O)NC(=O)COc1ccccc1C#N | 54.4* | 18.7 | -0.6 | -0.393 | 0.222 | 0.4
CCC1CCCCN1C(=O)CSc1nnc(-c2ccco2)o1 (stereo not given) | 52.3* | 48.8* | 11.8 | 0.299 | -1.04 | -0.7
CCSc1nnc(NC(=O)c2cc3c(s2)CCCC3)s1 | 51.6* | 46.3 | -1.1 | 0.0382 | -1.23 | -0.8
CCCCOc1ccc(/C(N)=N/O)cc1 | 4.4 | 4.4 | . | -0.182 | 0.3 | -1.4
O=C(Nc1nc(-c2ccc3c(c2)OCO3)cs1)C1CC1 | 51.1* | 72.3* | 3.1 | -1.01 | -0.682 | -1.2
CCOC(=O)c1sc(NC(=O)c2ccc(CC)s2)nc1C | 118.6* | 71.5* | . | -0.172 | 0.479 | -0.7
N#CCC(=O)NCCCOC(=O)Nc1ccc(Cl)c(Cl)c1 | -1.7 | 7.5 | 29.6 | -0.487 | -0.981 | -1.7
O=C(NCc1ccco1)c1ccc2ccccc2c1 | 48.1 | 67.5* | -13.1 | 0.975 | -0.00745 | -1.0
O=C(NCCCn1ccnc1)c1cc(-c2cccs2)on1 | 67.0* | 91.8* | -95.6 | -0.377 | 0.56 | -2.9
CC(=O)Nc1nc2ccc(-c3nc4ccccc4o3)cc2s1 | 37.8 | 69.1* | 0.1 | -1 | -0.267 | -2.0
O=C(NC1CCCCCC1)C1CC(=O)N(Cc2ccccc2)C1 (stereo not given) | 12.3 | -1.8 | -17.0 | 0.034 | 0.404 | -0.6
COc1cc2[nH]c(=O)n(CCCC(=O)N3CC=C(c4ccccc4)CC3)c(=O)c2cc1OC | 3.2 | 0.5 | . | -1 | 2.32 | .
FC(F)(F)c1ccc(N2CCN(c3cc(-c4ccccc4)nc4ncnn34)CC2)nc1 | -71.1 | -48.8 | 108.2* | -1.21 | 1.49 | -0.6
CCCCC(=O)Nc1cccc(-c2cn3ccsc3n2)c1 | 30.2 | 58.5* | -27.1 | 0.145 | 2.1 | 0.1
CCc1nnc(NC(=O)c2c(O)c3cccc4c3n(c2=O)CC4)s1 | 8.7 | -5.5 | -15.3 | 0.738 | -0.212 | -0.9
CCSc1nnc(Nc2ccccc2)s1 | 53.8* | 17.3 | 4.6 | 0.268 | -0.162 | -0.2
CCN(CC)c1ccc2cc(-c3nc4ccccc4[nH]3)c(=O)oc2c1 | -44.9 | -31.9 | 26.5 | -21.5* | 419* | -2.6
CCOC(=O)CCn1nc(-c2ccc(Cl)cc2)cc1N | 70.0* | 41.4 | 2.0 | -0.00642 | 0.658 | 0.7
Cc1cc(N)c(-n2cc3c(=O)n(C)c(=O)n(C)c3c2)cc1C | 30.5 | 54.0* | -54.1 | -0.234 | -0.44 | -0.7
O=C(CCS(=O)(=O)Cc1ccccc1)Nc1nc2c(s1)CCCC2 | -3.4 | -10.9 | 18.1 | 0.868 | -2.36 | -0.6
Cc1ccc2c(COC(=O)c3cnc(C)cn3)cc(=O)oc2c1 | -7.5 | -21.7 | 3.0 | 0.955 | 0.13 | 0.4
O=C(COc1ccc(F)cc1)Nc1nccs1 | 42.1 | 101.9* | -8.9 | -0.0112 | -0.189 | -1.1
CCSc1nnc(NC(=O)c2csc3c2CCCC3)s1 | -12.0 | -23.1 | -25.7 | 0 | 1.14 | -0.8
CCCn1c(=O)c(C(=O)Nc2nnc(C)s2)c(O)c2ccccc21 | -5.4 | -3.8 | -2.1 | -0.522 | -0.833 | 0.9
Cc1nc(N)sc1-c1csc(Nc2ccccc2)n1 | 89.8* | 49.9* | . | -0.544 | -0.905 | -1.0
SMILES | SF1 activator | RORa activator | S1P1 ag-PAM | M1 antag | M1 ag | S1P3 ag
CCOc1ccccc1-c1cc(-c2ccc(OC)cc2)nc2c1c(=O)n(C)c(=O)n2C | 8.6 | 2.0 | 4.4 | 0.105 | -1.27 | 0.0
CCOC(=O)C(NC(C)=O)(Nc1ccc(S(=O)(=O)Nc2cc(C)nc(C)n2)cc1)C(F)(F)F (stereo not given) | -13.7 | 2.5 | -11.3 | 0.431 | 0.445 | -0.4
Clc1cccc2sc(N3CCCC3)nc12 | 50.0* | 22.4 | -28.3 | -0.363 | 0.844 | 1.1
Cn1cnnc1SCCn1c(N2CCCCC2)nc2c1c(=O)[nH]c(=O)n2C | 1.9 | 2.1 | -12.2 | 0.087 | -0.0367 | 0.7
Nn1c(SCC(=O)Nc2ccc(F)cc2F)nnc1-c1cccnc1 | 56.7* | 4.0 | 12.3 | 0.822 | 0.246 | 1.3
COc1ccc(C2OC(=O)CC2C(=O)NC2CCCCCC2)cc1OC (stereo not given) | -17.9 | 0.1 | . | 0.412 | -0.437 | .
